According to PMC3150598 (Journal of medicinal chemistry, 2011):

Columns and labels:
[1] = Blood half-life of 1a after i.v. or p.o. administration; format: in vivo, C57BL/6 mice; conditions: for dosed compound still present in whole blood: i.v., after initial burst phase
HDACs 1–9 = experiment: HDAC assay: biochemical profiling against purified HDAC isoforms
[2] = Biodistribution of 1a after i.v. injection; format: in vivo, C57BL/6 mice; conditions: 1 hour and 3 hours after i.v. injection
Method in brief: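 Six C57BL/6 mice received 241 ± 18 μCi of the 18F-labelled test compound by tail-vein i.v. injection. Groups were killed at 1 h (n=3) and 3 h (n=3) post-injection. Tissues were excised and weighed, and radioactivity was gamma-counted and expressed as %ID/g.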

[3] = test system: A2780 human ovarian cancer cells; experiment: PET-CT of A2780 tumor xenograft before and after competition with cold SAHA; format: in vivo, Nu/Nu mice; conditions: after systemic administration
HDAC [4] = conditions: cited from earlier work
HDAC [5] = conditions: cited from earlier work; remark: listed apart in the source

## O=C(CCCCCCC(=O)Nc1ccc([18F])cc1)NO [1a, 18F-suberoylanilide hydroxamic acid]
[1]; formulation A (60% PEG400, 40% water)
  dosed compound still present in whole blood: < 1%
[1]; formulation B (10%DMSO, 90% water)
  dosed compound still present in whole blood: ~3%
[1]; single bolus i.v.
  terminal half-life relative to initial t1/2: approximately 10 times longer
HDACs 1–9
  HDAC potency: low nanomolar potency
[2]
  concentration in cardiac tissue: comparatively low concentrations
  tissues with highest concentration: kidney, liver and blood
  tissues with lowest concentration: thymus and brain
[3]
  accumulation in tumors: accumulate in tumors in a time-dependent manner

## O=C(CCCCCCC(=O)Nc1ccc([19F])cc1)NO [1b, N-Hydroxy-N'-(4-fluorophenyl)octanediamide]
HDACs 1–9; HDACs 1–3 and 6
  potency and selectivity of inhibition of primary HDAC targets compared with SAHA: virtually indistinguishable from SAHA
HDACs 1–9; profiled against purified HDACs 1–9
  HDAC isoforms inhibited: inhibited only HDACs 1–3 and 6

## Nc1ccccc1NC(=O)c1ccc(CNC(=O)OCc2cccnc2)cc1 [5b]
HDAC [4]
  HDAC isoform selectivity: selective for HDAC1–3
  potency relative to SAHA (fold less potent): 20–70 fold

## O=C(C[18F])NCCCCCC(=O)Nc1ccccc1 [compound 4, 6-([18F]-fluoroacetamide)-1-hexanoicanilide]
HDAC [5]
  metabolism in vivo: rapidly metabolized in vivo
